From ChEMBL document CHEMBL4819122, “Novel 4-(piperazin-1-yl)quinolin-2(1H)-one bearing thiazoles with antiproliferative activity through VEGFR-2-TK inhibition” (Bioorg Med Chem, 2021)
pIC50: −log10 of the molar value. The source made the active and inactive calls. The rule behind the calls is not given here.

How the values were obtained:
[1] = tested on: CCRF-CEM; assay: Cytotoxicity against human CCRF-CEM assessed as growth inhibition at 10 uM by NCI protocol relative to control; format: functional; details: read-out: GI
In short: (§1)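 Run by NCI as a single-dose screen at 10 μM across the sixty-cell-line panel, which covers nine human tumour tissue types. The read-out is percent growth inhibition of treated cells relative to untreated cells.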

[2] = tested on: HL-60; assay: Cytotoxicity against human HL60 assessed as growth inhibition at 10 uM by NCI protocol relative to control; format: functional; details: read-out: GI; in short: as §1
[3] = tested on: K562; assay: Cytotoxicity against human K-562 assessed as growth inhibition at 10 uM by NCI protocol relative to control; format: functional; details: read-out: GI; in short: as §1
[4] = tested on: MOLT-4; assay: Cytotoxicity against human MOLT-4 assessed as growth inhibition at 10 uM by NCI protocol relative to control; format: functional; details: read-out: GI; in short: as §1
[5] = tested on: RPMI-8226; assay: Cytotoxicity against human RPMI-8226 assessed as growth inhibition at 10 uM by NCI protocol relative to control; format: functional; in short: as §1
[6] = tested on: SR; assay: Cytotoxicity against human SR assessed as growth inhibition at 10 uM by NCI protocol relative to control; format: functional; details: read-out: GI
In short: (§2)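 Run by the NCI under its standard protocol: one dose of 10 μM against a sixty-line panel from nine human tumour tissues. Result given as percent growth inhibition of treated cells relative to untreated cells.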

[7] = tested on: A549; assay: Cytotoxicity against human A549 assessed as growth inhibition at 10 uM by NCI protocol relative to control; format: functional; details: read-out: GI; in short: as §1
[8] = tested on: EKVX; assay: Cytotoxicity against human EKVX assessed as growth inhibition at 10 uM by NCI protocol relative to control; format: functional; details: read-out: GI; in short: as §1
[9] = tested on: HOP-62; assay: Cytotoxicity against human HOP-62 assessed as growth inhibition at 10 uM by NCI protocol relative to control; format: functional; details: read-out: GI; in short: as §1
[10] = tested on: NCI-H226; assay: Cytotoxicity against human NCI-H226 assessed as growth inhibition at 10 uM by NCI protocol relative to control; format: functional; details: read-out: GI; in short: as §1
[11] = tested on: NCI-H23; assay: Cytotoxicity against human NCI-H23 assessed as growth inhibition at 10 uM by NCI protocol relative to control; format: functional; details: read-out: GI; in short: as §1
[12] = tested on: NCI-H322M; assay: Cytotoxicity against human NCI-H322M assessed as growth inhibition at 10 uM by NCI protocol relative to control; format: functional; details: read-out: GI; in short: as §1
[13] = tested on: NCI-H460; assay: Cytotoxicity against human NCI-H460 assessed as growth inhibition at 10 uM by NCI protocol relative to control; format: functional; details: read-out: GI; in short: as §1
[14] = tested on: NCI-H522; assay: Cytotoxicity against human NCI-H522 assessed as growth inhibition at 10 uM by NCI protocol relative to control; format: functional; details: read-out: GI; in short: as §1
[15] = tested on: HCT-116; assay: Cytotoxicity against human HCT-116 assessed as growth inhibition at 10 uM by NCI protocol relative to control; format: functional; details: read-out: GI; in short: as §1
[16] = tested on: HCT-15; assay: Cytotoxicity against human HCT-15 assessed as growth inhibition at 10 uM by NCI protocol relative to control; format: functional; details: read-out: GI; in short: as §1
[17] = tested on: SF-268; assay: Cytotoxicity against human SF-268 assessed as growth inhibition at 10 uM by NCI protocol relative to control; format: functional; details: read-out: GI; in short: as §1
[18] = tested on: SF-295; assay: Cytotoxicity against human SF-295 assessed as growth inhibition at 10 uM by NCI protocol relative to control; format: functional; details: read-out: GI; in short: as §1
[19] = tested on: SNB-19; assay: Cytotoxicity against human SNB-19 assessed as growth inhibition at 10 uM by NCI protocol relative to control; format: functional; details: read-out: GI; in short: as §2
[20] = tested on: LOX IMVI; assay: Cytotoxicity against human LOX IMVI assessed as growth inhibition at 10 uM by NCI protocol relative to control; format: functional; details: read-out: GI; in short: as §1
[21] = tested on: M14; assay: Cytotoxicity against human M14 assessed as growth inhibition at 10 uM by NCI protocol relative to control; format: functional; details: read-out: GI; in short: as §1
[22] = tested on: MDA-MB-435; assay: Cytotoxicity against human MDA-MB-435 assessed as growth inhibition at 10 uM by NCI protocol relative to control; format: functional, cell-based; in short: as §1
[23] = tested on: SK-MEL-5; assay: Cytotoxicity against human SK-MEL-5 assessed as growth inhibition at 10 uM by NCI protocol relative to control; format: functional; details: read-out: GI; in short: as §1
[24] = tested on: UACC-257; assay: Cytotoxicity against human UACC-257 assessed as growth inhibition at 10 uM by NCI protocol relative to control; format: functional; details: read-out: GI; in short: as §2
[25] = tested on: UACC-62; assay: Cytotoxicity against human UACC-62 assessed as growth inhibition at 10 uM by NCI protocol relative to control; format: functional; details: read-out: GI; in short: as §2
[26] = tested on: IGROV-1; assay: Cytotoxicity against human IGROVI assessed as growth inhibition at 10 uM by NCI protocol relative to control; format: functional; details: read-out: GI; in short: as §1
[27] = tested on: OVCAR-3; assay: Cytotoxicity against human OVCAR-3 assessed as growth inhibition at 10 uM by NCI protocol relative to control; format: functional; details: read-out: GI; in short: as §1
[28] = tested on: OVCAR-4; assay: Cytotoxicity against human OVCAR-4 assessed as growth inhibition at 10 uM by NCI protocol relative to control; format: functional; details: read-out: GI; in short: as §1
[29] = tested on: OVCAR-5; assay: Cytotoxicity against human OVCAR-5 assessed as growth inhibition at 10 uM by NCI protocol relative to control; format: functional, cell-based; in short: as §1
[30] = tested on: OVCAR-8; assay: Cytotoxicity against human OVCAR-8 assessed as growth inhibition at 10 uM by NCI protocol relative to control; format: functional; details: read-out: GI; in short: as §1
[31] = tested on: A498; assay: Cytotoxicity against human A498 assessed as growth inhibition at 10 uM by NCI protocol relative to control; format: functional; details: read-out: GI; in short: as §1
[32] = tested on: ACHN; assay: Cytotoxicity against human ACHN assessed as growth inhibition at 10 uM by NCI protocol relative to control; format: functional; details: read-out: GI; in short: as §1
[33] = tested on: CAKI-1; assay: Cytotoxicity against human Caki1 assessed as growth inhibition at 10 uM by NCI protocol relative to control; format: functional; details: read-out: GI; in short: as §1
[34] = tested on: SN12C; assay: Cytotoxicity against human SN12C assessed as growth inhibition at 10 uM by NCI protocol relative to control; format: functional; details: read-out: GI; in short: as §2
[35] = tested on: UO-31; assay: Cytotoxicity against human UO31 assessed as growth inhibition at 10 uM by NCI protocol relative to control; format: functional; details: read-out: GI; in short: as §2
[36] = tested on: PC-3; assay: Cytotoxicity against human PC3 assessed as growth inhibition at 10 uM by NCI protocol relative to control; format: functional; details: read-out: GI; in short: as §1
[37] = tested on: MCF7; assay: Cytotoxicity against human MCF7 assessed as growth inhibition at 10 uM by NCI protocol relative to control; format: functional; details: read-out: GI; in short: as §1
[38] = tested on: MDA-MB-231; assay: Cytotoxicity against human MDA-MB-231 assessed as growth inhibition at 10 uM by NCI protocol relative to control; format: functional; details: read-out: GI; in short: as §1
[39] = tested on: BT-549; assay: Cytotoxicity against human BT-549 assessed as growth inhibition at 10 uM by NCI protocol relative to control; format: functional; details: read-out: GI; in short: as §1
[40] = tested on: T47D; assay: Cytotoxicity against human T-47D assessed as growth inhibition at 10 uM by NCI protocol relative to control; format: functional; details: read-out: GI; in short: as §2
[41] = tested on: MDA-MB-468; assay: Cytotoxicity against human MDA-MB-468 assessed as growth inhibition at 10 uM by NCI protocol relative to control; format: functional; details: read-out: GI; in short: as §1
[42] = tested on: T47D; assay: Cytotoxicity against human T47D cells assessed as reduction in cell viability after 3 hrs by MTT assay

## COc1ccc(-c2csc(NC(=O)CN3CCN(c4cc(=O)n(-c5ccccc5)c5ccccc45)CC3)n2)cc1
[1]
  inhibition of growth at 10 µM: 24.9%
[2]
  inhibition of growth at 10 µM: 30.2%
[3]
  inhibition of growth at 10 µM: 56.4%
[4]
  inhibition of growth at 10 µM: 53.1%
[5]
  growth inhibition (GI): inactive
[6]
  inhibition of growth at 10 µM: 11.2%
[7]
  inhibition of growth at 10 µM: 19.7%
[8]
  inhibition of growth at 10 µM: 35.2%
[9]
  inhibition of growth at 10 µM: 12.4%
[10]
  inhibition of growth at 10 µM: 18.7%
[11]
  inhibition of growth at 10 µM: 35.7%
[12]
  inhibition of growth at 10 µM: 12.6%
[13]
  inhibition of growth at 10 µM: 15.9%
[14]
  inhibition of growth at 10 µM: 30.4%
[15]
  inhibition of growth at 10 µM: 28.9%
[16]
  inhibition of growth at 10 µM: 18%
[17]
  inhibition of growth at 10 µM: 12.4%
[18]
  inhibition of growth at 10 µM: 22.9%
[19]
  inhibition of growth at 10 µM: 24.2%
[20]
  inhibition of growth at 10 µM: 15%
[21]
  inhibition of growth at 10 µM: 16.1%
[22]
  growth inhibition (GI): inactive
[23]
  inhibition of growth at 10 µM: 53%
[24]
  inhibition of growth at 10 µM: 27.8%
[25]
  inhibition of growth at 10 µM: 31.1%
[26]
  inhibition of growth at 10 µM: 21.5%
[27]
  inhibition of growth at 10 µM: 17.1%
[28]
  inhibition of growth at 10 µM: 70.4%
[29]
  growth inhibition (GI): inactive
[30]
  inhibition of growth at 10 µM: 15.5%
[31]
  inhibition of growth at 10 µM: 13%
[32]
  inhibition of growth at 10 µM: 19%
[33]
  inhibition of growth at 10 µM: 16.1%
[34]
  inhibition of growth at 10 µM: 16%
[35]
  inhibition of growth at 10 µM: 27.9%
[36]
  inhibition of growth at 10 µM: 27.5%
[37]
  inhibition of growth at 10 µM: 26%
[38]
  inhibition of growth at 10 µM: 22.4%
[39]
  inhibition of growth at 10 µM: 19.9%
[40]
  inhibition of growth at 10 µM: 60%
[41]
  inhibition of growth at 10 µM: 55.3%
[42]
  pIC50: 5.09
